For experiment [1], the species on record is Rattus norvegicus. The settings on record: Brain, at 25 µM.
For experiment [2], the species on record is Rattus norvegicus. The experiment can be described thus: Ability to displace [3H]naloxone binding from homogenates of rat brain minus cerebellum at the concentration of 0.78 uM. The procedure, abridged:
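Competition binding of [3H]naloxone to rat brain homogenate with cerebellum removed. Pert–Snyder procedure as modified by Ong et al. Percent inhibition of stereospecific binding read at a single drug concentration of 0.78 μM.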

In experiment [3] the test system is Rattus norvegicus. The experiment can be described thus: Analgesic activity of intraperitoneally administered compound was determined by the inflamed rat-paw reversal of abnormal (three-legged) gait; 4/4 Active. The experiment is classed as functional. Conditions: ip. The procedure, abridged: (§1)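 Rats with an inflamed paw and abnormal three-legged gait, dosed with compound or vehicle. Reversal of the abnormal gait is scored. A reduction of abnormal gait of at least 50% counts as a positive analgesic response. ED50 and 95% confidence limits by Finney's linear arc sine transformation.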

Experiment [4] deals with Rattus norvegicus. The experiment can be described thus: Analgesic activity of intraperitoneally administered compound was determined by the inflamed rat-paw reversal of abnormal (three-legged) gait. The experiment is classed as functional. Conditions: ip. The procedure, abridged:
as §1

For experiment [5], the system named is Rattus norvegicus. The experiment can be described thus: Analgesic activity of intraperitoneally administered compound was determined by the inflamed rat-paw reversal of abnormal (three-legged) gait; 8/10 Active. The settings on record: ip. The experiment is classed as functional. The procedure, abridged:
as §1

Experiment [6] has as its system Rattus norvegicus. The experiment can be described thus: Analgesic activity of intraperitoneally administered compound was determined by the inflamed rat-paw reversal of abnormal (three-legged) gait; R (reject) highest dose tested inactive. The experiment is classed as functional. The settings on record: ip. The procedure, abridged: as §1
For experiment [7], the species on record is Rattus norvegicus. The settings on record: Brain, at 0.78 µM.
Experiment [8] is filed under the species Rattus norvegicus. The experiment can be described thus: (§2) Concentration of drug required to inhibit the stereospecific binding of [3H]naloxone (5 nM) to homogenates of rat brain minus cerebellum in the presence of 100 mM NaCl. The experiment is classed as functional. The gist of the method:
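Displacement of [3H]naloxone (5 nM) from stereospecific sites in rat brain homogenate (minus cerebellum), run with 100 mM NaCl added. Eight displacing ligand concentrations, each analysis in triplicate. Value is the drug concentration giving 50% inhibition of binding.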

The species entered for experiment [9] is Rattus norvegicus. The experiment can be described thus: Concentration of drug required to inhibit the stereospecific binding of [3H]-naloxone (5 nM) to homogenates of rat brain minus cerebellum in the absence of 100 mM NaCl. The experiment is classed as functional, organism-based.
The subject of experiment [10] is Rattus norvegicus. Briefly: Analgesic activity of perorally administered compound was determined by the inflamed rat-paw reversal of abnormal (three-legged) gait. The experiment is classed as functional. The settings on record: po. The gist of the method:
as §1

For experiment [11], the species on record is Rattus norvegicus. Described as §2.
Experiment [12] is filed under the species Rattus norvegicus. Briefly: animal or person. The settings on record: po.
Experiment [13] relates to Rattus norvegicus. Briefly: Analgesic activity of subcutaneously administered compound was determined by the inflamed rat-paw reversal of abnormal (three-legged) gait; 0.06-2.0. Conditions: sc.

Where only a bound is given, the exact number is not on record here.

The inhibition is the change of the read-out against control, counted positive when it falls. A higher inhibition goes with a strong effect. Usually ED50 stands for the dose that gives a 50% effect, or the effect in half of the subjects. Take `COC1(OC)CC2CN(C)CC21c1ccccc1` (stereo not drawn): the inhibition in the experiment filed under Rattus norvegicus [1] turned out to be 62%; in the experiment filed under Rattus norvegicus [2] it was 13%. Further, the ED50 in the experiment with Rattus norvegicus [3] was < 25 mg/kg.
Turning to `COc1cccc(C23CNCC2CC3(OC)OC)c1` (stereo not drawn), the ED50 in the experiment on Rattus norvegicus [4] is > 25 mg/kg.
As for `COc1cccc(C23CN(C)CC2CC32OCC(C)(C)CO2)c1.O=C(O)/C=C/C(=O)O` (stereo not drawn), the ED50 in the experiment on Rattus norvegicus [5] is < 25 mg/kg.
`COc1cccc(C23CN(C)CC2CC3=O)c1` (stereo not drawn): the ED50 in the experiment on Rattus norvegicus [6] is 25 mg/kg. For the same compound, the inhibition in the experiment filed under Rattus norvegicus [1] was 22%; in the experiment filed under Rattus norvegicus [7], 12%.
As usually defined, the IC50 is the concentration needed to halve the response being measured. As to `COc1ccc2c3c1O[C@H]1[C@@H](O)C=C[C@H]4[C@@H](C2)N(C)CC[C@@]341` [CODEINE], the IC50 in the experiment filed under Rattus norvegicus [8] came out at 22000 nM; in the experiment listed under Rattus norvegicus [9] it was 2600 nM.
In the case of `COC1(OC)CC2CN(C)CC21c1cccc(O)c1` (stereo not drawn), the IC50 in the experiment listed under Rattus norvegicus [8] worked out at 579 nM; in the experiment filed under Rattus norvegicus [9], 61 nM. Besides, the inhibition in the experiment filed under Rattus norvegicus [1] stood at 99%; in the experiment listed under Rattus norvegicus [7], 85%. In the experiment on Rattus norvegicus [4], the ED50 was ~3 mg/kg.
Regarding `COC1(OC)CC2CN(C)CC21c1ccc(C)cc1` (stereo not drawn), the ED50 with Rattus norvegicus [6] was determined as 25 mg/kg. For the same compound, the inhibition stood at 62% in the experiment listed under Rattus norvegicus [1] and 11% in the experiment listed under Rattus norvegicus [2].
As for `C=CCN1CC[C@]23CCCC[C@H]2[C@H]1Cc1ccc(O)cc13` [LEVALLORPHAN], the 50% inhibitory concentration (IC50) in the experiment listed under Rattus norvegicus [8] is 34 nM; in the experiment filed under Rattus norvegicus [9] it was 9 nM.
On to `COc1cccc(C23CN(C)CC2CC3(OC)OC)c1` (stereo not drawn), for which the IC50 in the experiment listed under Rattus norvegicus [8] was determined as 62500 nM; in the experiment listed under Rattus norvegicus [9], 9920 nM. For the same compound, the inhibition in the experiment listed under Rattus norvegicus [1] is 61%; in the experiment listed under Rattus norvegicus [2] it was 7%. In addition, the median effective dose (ED50) in the experiment on Rattus norvegicus [10] amounted to 4 mg/kg.
In the case of `C=CCN1CC[C@]23c4c5ccc(O)c4O[C@H]2C(=O)CC[C@@]3(O)[C@H]1C5` [NALOXONE], the results for the half-maximal inhibitory concentration (IC50) in the experiment filed under Rattus norvegicus [8] and in the experiment listed under Rattus norvegicus [9] were 42 nM and 46 nM, respectively.
Regarding `CN1CC[C@]23c4c5ccc(O)c4O[C@H]2[C@@H](O)C=C[C@H]3[C@H]1C5.CN1CC[C@]23c4c5ccc(O)c4O[C@H]2[C@@H](O)C=C[C@H]3[C@H]1C5.O=S(=O)(O)O`, the IC50 in the experiment filed under Rattus norvegicus [11] was 380 nM; in the experiment listed under Rattus norvegicus [9] it was 74 nM. Besides, the inhibition in the experiment filed under Rattus norvegicus [1] amounted to 100%; in the experiment filed under Rattus norvegicus [7], 97%. Moreover, the values for the ED50 in the experiment listed under Rattus norvegicus [12] and in the experiment on Rattus norvegicus [13] were 35 mg/kg and 0.4 mg/kg, respectively.

Source of the values: ChEMBL document CHEMBL1122651, “5-Aryl-3-azabicyclo[3.2.0]heptan-6-one ketals, compounds with morphine-like analgesic activity” (J Med Chem, 1984).
